Experiments:
Estrogen receptor = Estrogen receptor (Homo sapiens, UniProt Q92731+P03372); settings: cv-1
Glucocorticoid receptor [1] = biological target: T1, Glucocorticoid receptor (Homo sapiens, UniProt P04150); test: biochemical
T1 sequence (P04150 whole entry): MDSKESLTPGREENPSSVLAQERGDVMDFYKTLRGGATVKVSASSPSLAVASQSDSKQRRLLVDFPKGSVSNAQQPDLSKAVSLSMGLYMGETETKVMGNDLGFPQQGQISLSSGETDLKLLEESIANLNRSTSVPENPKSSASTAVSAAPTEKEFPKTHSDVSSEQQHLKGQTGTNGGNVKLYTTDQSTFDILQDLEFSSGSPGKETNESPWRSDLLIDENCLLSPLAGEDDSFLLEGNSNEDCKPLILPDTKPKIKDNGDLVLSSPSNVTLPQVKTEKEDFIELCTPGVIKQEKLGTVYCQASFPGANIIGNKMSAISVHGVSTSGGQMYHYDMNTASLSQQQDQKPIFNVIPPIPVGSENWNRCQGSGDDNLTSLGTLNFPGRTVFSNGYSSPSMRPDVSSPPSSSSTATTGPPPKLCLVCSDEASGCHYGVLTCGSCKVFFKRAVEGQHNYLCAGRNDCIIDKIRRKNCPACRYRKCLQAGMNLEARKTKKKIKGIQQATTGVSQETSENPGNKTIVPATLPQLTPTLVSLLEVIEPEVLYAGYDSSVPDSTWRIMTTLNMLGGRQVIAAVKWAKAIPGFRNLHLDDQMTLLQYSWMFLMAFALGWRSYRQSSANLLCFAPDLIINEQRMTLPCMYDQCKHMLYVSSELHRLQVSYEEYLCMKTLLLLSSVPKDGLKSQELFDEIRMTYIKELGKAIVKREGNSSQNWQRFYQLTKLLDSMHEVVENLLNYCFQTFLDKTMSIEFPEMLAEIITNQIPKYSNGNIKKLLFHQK

[2] = biological target: T2, Mineralocorticoid receptor (Homo sapiens, UniProt P08235); test: Inhibitory activity (IC50) against human mineralocorticoid receptor expressed in CV-1 cells; type: cell-based
T2 sequence (P08235 whole entry): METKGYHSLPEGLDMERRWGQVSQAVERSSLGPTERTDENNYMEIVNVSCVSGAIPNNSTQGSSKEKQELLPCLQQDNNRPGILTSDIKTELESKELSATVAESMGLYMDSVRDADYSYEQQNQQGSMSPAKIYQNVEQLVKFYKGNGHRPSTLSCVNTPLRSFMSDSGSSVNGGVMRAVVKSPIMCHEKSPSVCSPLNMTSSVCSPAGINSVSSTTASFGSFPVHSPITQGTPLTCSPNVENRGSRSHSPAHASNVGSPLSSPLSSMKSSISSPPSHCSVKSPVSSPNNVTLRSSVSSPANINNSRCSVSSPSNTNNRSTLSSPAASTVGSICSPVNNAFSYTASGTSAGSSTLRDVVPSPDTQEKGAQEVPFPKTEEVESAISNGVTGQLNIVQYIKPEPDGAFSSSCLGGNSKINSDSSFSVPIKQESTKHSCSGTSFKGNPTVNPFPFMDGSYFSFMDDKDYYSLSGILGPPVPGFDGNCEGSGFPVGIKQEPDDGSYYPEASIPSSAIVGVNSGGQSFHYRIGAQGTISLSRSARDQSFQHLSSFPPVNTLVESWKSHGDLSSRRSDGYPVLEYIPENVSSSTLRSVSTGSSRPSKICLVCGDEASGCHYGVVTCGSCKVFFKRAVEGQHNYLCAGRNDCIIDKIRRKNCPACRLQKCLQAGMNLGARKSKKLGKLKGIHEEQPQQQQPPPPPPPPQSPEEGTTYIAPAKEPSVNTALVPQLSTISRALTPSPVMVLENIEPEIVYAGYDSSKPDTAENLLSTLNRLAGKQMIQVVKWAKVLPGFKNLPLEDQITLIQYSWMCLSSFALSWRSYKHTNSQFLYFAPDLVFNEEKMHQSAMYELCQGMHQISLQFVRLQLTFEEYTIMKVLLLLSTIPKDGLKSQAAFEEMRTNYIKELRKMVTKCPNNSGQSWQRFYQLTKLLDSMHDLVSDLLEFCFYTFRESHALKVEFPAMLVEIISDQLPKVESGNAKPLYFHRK
How it was run: (§1)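 Cotransfection assays in CV-1 cells with a luciferase reporter, read as normalized LUC expression. In antagonist mode, the reference agonists were DHT for hAR, dexamethasone for hGR and aldosterone for hMR. Antagonist efficacy was expressed as the percent of maximal inhibition of the agonist. Values are means of at least three separate experiments in triplicate, or of two experiments.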

Glucocorticoid receptor [3] = biological target: T1, Glucocorticoid receptor; test: Inhibitory activity (IC50) against human glucocorticoid receptor expressed in CV-1 cells; type: cell-based
How it was run: as §1

Progesterone receptor = biological target: T3, Progesterone receptor (Homo sapiens, UniProt P06401); test: Binding affinity against human progesterone receptor
T3 sequence (P06401 whole entry): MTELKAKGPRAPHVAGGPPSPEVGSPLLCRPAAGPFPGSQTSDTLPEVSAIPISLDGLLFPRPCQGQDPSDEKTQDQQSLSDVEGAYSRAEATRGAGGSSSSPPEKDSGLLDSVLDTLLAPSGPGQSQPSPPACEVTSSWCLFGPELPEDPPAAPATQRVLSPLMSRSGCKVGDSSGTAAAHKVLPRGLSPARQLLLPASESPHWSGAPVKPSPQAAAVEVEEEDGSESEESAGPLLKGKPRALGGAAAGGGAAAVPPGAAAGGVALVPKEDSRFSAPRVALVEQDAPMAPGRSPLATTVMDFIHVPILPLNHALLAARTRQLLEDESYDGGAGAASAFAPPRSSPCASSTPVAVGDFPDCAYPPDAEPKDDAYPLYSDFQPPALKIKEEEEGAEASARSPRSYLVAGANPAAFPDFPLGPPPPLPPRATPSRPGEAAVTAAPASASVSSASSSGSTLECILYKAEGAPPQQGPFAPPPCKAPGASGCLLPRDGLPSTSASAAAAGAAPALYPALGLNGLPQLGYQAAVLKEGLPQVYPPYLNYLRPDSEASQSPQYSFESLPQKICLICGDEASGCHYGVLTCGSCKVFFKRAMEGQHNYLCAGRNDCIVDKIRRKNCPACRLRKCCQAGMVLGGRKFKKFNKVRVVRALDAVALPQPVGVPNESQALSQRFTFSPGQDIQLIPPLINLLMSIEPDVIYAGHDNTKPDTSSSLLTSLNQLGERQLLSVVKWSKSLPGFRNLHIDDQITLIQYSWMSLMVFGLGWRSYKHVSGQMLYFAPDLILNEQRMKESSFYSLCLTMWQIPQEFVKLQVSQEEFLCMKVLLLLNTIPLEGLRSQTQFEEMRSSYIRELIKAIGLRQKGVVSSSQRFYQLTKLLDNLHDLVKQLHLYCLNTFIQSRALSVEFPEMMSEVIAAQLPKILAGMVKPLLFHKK

Row | Structure (SMILES) | IC50 (Estrogen receptor) [nM] | Ki (Glucocorticoid receptor [1]) [nM] | IC50 [2] [nM] | IC50 (Glucocorticoid receptor [3]) [nM] | Ki (Progesterone receptor) [nM]
1 | CC1=CC(C)(C)Nc2ccc3c(c21)/C(=C/c1cc(F)ccc1F)Oc1ccccc1-3 | > 10000 | 173 | > 10000 | 371 | 1.5
2 | CC1=CC(C)(C)Nc2ccc3c(c21)/C(=C/c1ccccc1C)Oc1ccccc1-3 | < 20 | 564 | > 10000 | 1050 | 0.66
3 | CC1=CC(C)(C)Nc2ccc3c(c21)/C(=C/c1ccc(F)c(F)c1)Oc1ccccc1-3 | > 10000 | 237 | > 10000 | 1650 | 3.6

Reference: ChEMBL document CHEMBL1131161 (J Med Chem, 1998)
